Assays:
[1] = system: Pyrrhocoris apterus; experiment: Inhibition of metamorphosis in freshly molted Pyrrhocoris apterus (red firebug) fourth-instar nymph assessed as compound dose per individual causing reduction in metamorphosis by oral drinking assay; type: functional
Procedure, shortened: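 Drinking assay: compound in acetone was added to distilled water with Tween-80 at 0.025, 0.25, 2.5 and 25 per microlitre. It was offered in cotton-plugged glass vials at the end of the fourth nymphal instar, with the acetone/water/Tween-80 mixture as reference. Ten insects per concentration, three replicates, 25 ± 0.5 °C, 16L:8D, 50 ± 5% RH. Metamorphosis inhibition was scored morphologically after the last ecdysis.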

[2] = system: Pyrrhocoris apterus; experiment: Inhibition of metamorphosis in freshly molted Pyrrhocoris apterus (red firebug) fifth-instar nymph assessed as compound dose per individual causing reduction in metamorphosis by topical screening test; type: functional
Procedure, shortened: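 Topical application with a Burkhard microapplicator; acetone alone served as the reference treatment. Ten insects per dose, three replicates. Insects were held in Petri dishes at 25 ± 0.5 °C, 16L:8D, 50 ± 5% RH, and checked daily. The degree of metamorphosis inhibition was scored morphologically after the next molt. ID-50 per individual was computed from linear regression tested by ANOVA.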

| SMILES | ID50 [1] [µg] | ID50 [2] [µg] |
| --- | --- | --- |
| COC(C)(C)CCC[C@H](C)C/C=C/C(C)=C/C(=O)OC(C)C [METHOPRENE] | 0.41 | 0.01 |
| CCOC(=O)NCCOc1ccc(C[C@@H]2CCCC[C@@H]2OC(=O)CCC(=O)O[C@H]2CC[C@@]3(C)C(=CC[C@H]4[C@@H]5CC[C@H]([C@H](C)/C=C/[C@@H](CC)C(C)C)[C@@]5(C)CC[C@@H]43)C2)cc1 | 4.989 | 0.0185 |
| CCOC(=O)NCCOc1ccc(C[C@H]2CCCC[C@@H]2OC(=O)CC[C@@H](C)[C@H]2CC[C@H]3[C@@H]4[C@H](OC=O)C[C@@H]5C[C@H](OC=O)CC[C@]5(C)[C@H]4C[C@H](OC=O)[C@]23C)cc1 | 6.153 | 1.775 |
| CCOC(=O)NCCOc1ccc(C[C@@H]2CCCC[C@@H]2O)cc1 (relative stereo) | 0.0012 | 0.001 |
| CCOC(=O)NCCOc1ccc(C[C@H]2CCCC[C@@H]2OC(=O)CC[C@@H](C)[C@H]2CC[C@H]3[C@@H]4[C@H](OC=O)C[C@@H]5C[C@H](O)CC[C@]5(C)[C@H]4C[C@H](OC=O)[C@]23C)cc1 | >25 | >5 |
| CCOC(=O)NCCOc1ccc(C[C@@H]2CCCC[C@@H]2OC(=O)CC[C@@H](C)[C@H]2CC[C@H]3[C@@H]4[C@H](OC=O)C[C@@H]5C[C@H](OC=O)CC[C@]5(C)[C@H]4C[C@H](OC=O)[C@]23C)cc1 | 0.051 | 0.094 |
| CCOC(=O)NCCOc1ccc(C[C@H]2CCCC[C@@H]2OC(=O)CCC(=O)O[C@H]2CC[C@@]3(C)C(=CC[C@H]4[C@@H]5CC[C@H]([C@H](C)/C=C/[C@@H](CC)C(C)C)[C@@]5(C)CC[C@@H]43)C2)cc1 | >25 | >5 |
| CCOC(=O)NCCOc1ccc(C[C@H]2CCCC[C@@H]2O)cc1 (relative stereo) | 0.5 | 0.71 |
| CCOC(=O)NCCOc1ccc(Oc2ccccc2)cc1 [PHENOXYCARB] | 0.2 | 0.09 |
| CCOC(=O)NCCOc1ccc(C[C@@H]2CCCC[C@@H]2OC(=O)CC[C@@H](C)[C@H]2CC[C@H]3[C@@H]4[C@H](OC=O)C[C@@H]5C[C@H](O)CC[C@]5(C)[C@H]4C[C@H](OC=O)[C@]23C)cc1 | 0.423 | 0.062 |
| CC(COc1ccc(Oc2ccccc2)cc1)Oc1ccccn1 (configuration not stated) [PYRIPROXYFEN] | 25 | 2.3 |

Source: ChEMBL document CHEMBL3046445, “Steroid conjugates: Synthesis and preliminary biological testing of pro-juvenoids” (2010)
